Experiments:
Type in all cases: functional
C3H/3T3 [1] = assay: Inhibitory effect on MSV-induced transformation of C3H/3T3 cells; conditions: Mus musculus, read-out: ED50 (the source's name)
Summary of the method: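 Murine embryo fibroblast C3H/3T3 cells infected with Moloney murine sarcoma virus; the read-out is inhibition of virus-induced cell transformation.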

C3H/3T3 [2] = assay: Minimum cytotoxic concentration required to inhibit MSV-induced transformation of C3H/3T3 cells; conditions: Mus musculus
Summary of the method: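 Murine embryo fibroblast C3H/3T3 cells examined under the microscope. The value is the minimum concentration at which an alteration of normal cell morphology was seen.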

MT4 [3] = assay: Effective dose of compound required to achieve 50% protection of MT-4 cells against the cytopathic effect of HIV; conditions: Homo sapiens, read-out: ED50 (the source's name)
Summary of the method: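 HIV-1 strain HTLV-III_B in human MT-4 cells; the read-out is inhibition of virus-induced cytopathic effect. ED50 is the dose giving 50% protection of the cells.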

MT4 [4] = assay: Cytotoxic dose required to reduce the viability of normal uninfected MT-4 cells by 50%; conditions: Homo sapiens, read-out: CD50 (the source's name)

Compound	EC50 (C3H/3T3 [1]) [µM]	MCC (C3H/3T3 [2]) [µM]	EC50 (MT4 [3]) [µM]	CC50 (MT4 [4]) [µM]
Cc1cn([C@H]2C[C@@H](n3cnnc3)[C@@H](CO)O2)c(=O)[nH]c1=O	> 100	> 100	> 5	4.8
Cc1cn([C@H]2C[C@@H](n3ccnn3)[C@@H](CO)O2)c(=O)[nH]c1=O	> 100	> 100	> 500	> 500
Cc1cn([C@@H]2O[C@H](CO)[C@H](n3cccn3)C2O)c(=O)[nH]c1=O (stereo partly drawn)	> 100	> 100	> 100	> 100
Cc1cn([C@H]2C[C@@H](NC=O)[C@@H](CO)O2)c(=O)[nH]c1=O	> 100	> 100	> 100	66
Cc1cn([C@H]2C[C@@H](n3cncn3)[C@@H](CO)O2)c(=O)[nH]c1=O	> 100	> 100	> 500	> 500
Cc1cn([C@@H]2O[C@H](CO)[C@@H](O)C2n2cncn2)c(=O)[nH]c1=O (stereo partly drawn)	> 100	> 100	> 500	> 500
Cc1cn([C@@H]2O[C@H](CO)C[C@H]2n2cncn2)c(=O)[nH]c1=O	> 100	> 100	> 500	> 500
Cc1cn([C@@H]2O[C@H](CO)[C@H](n3ccnc3)C2O)c(=O)[nH]c1=O (stereo partly drawn)	> 100	> 100	> 500	> 500
Cc1cn([C@H]2C[C@@H](n3ccnc3)[C@@H](CO)O2)c(=O)[nH]c1=O	> 100	> 100	> 500	> 500
Cc1cn([C@H]2C[C@@H](n3cccc3)[C@@H](CO)O2)c(=O)[nH]c1=O	91	> 100	201	> 500
Cc1cn([C@@H]2O[C@H](CO)[C@H](n3cncn3)C2O)c(=O)[nH]c1=O (stereo partly drawn)	> 100	> 100	> 500	> 500
Cc1cn([C@H]2C[C@@H](n3cccn3)[C@@H](CO)O2)c(=O)[nH]c1=O	> 100	> 100	> 500	> 500

From ChEMBL document CHEMBL1124709, “Synthesis and antiviral activity of 3'-heterocyclic substituted 3'-deoxythymidines” (1990)
